pIC50: −log10 of the molar value. Calls of active or inactive are those of the source. The calls are words filed in the database; no cut-off is given here. Where a SMILES comes first, the peptide text is derived from it. The star is where a group is joined. Cbz = O=C(OCc1ccccc1)*
Assays:
[1] = molecular target: T1, Mitogen-activated protein kinase 14 (Homo sapiens, UniProt Q16539); test: Inhibition of recombinant human p38alpha expressed in Escherichia coli assessed as residual activity at 10 uM (reference value: 100 +/- 0.1%)
T1 sequence (Q16539 whole entry, the tested form may be a part): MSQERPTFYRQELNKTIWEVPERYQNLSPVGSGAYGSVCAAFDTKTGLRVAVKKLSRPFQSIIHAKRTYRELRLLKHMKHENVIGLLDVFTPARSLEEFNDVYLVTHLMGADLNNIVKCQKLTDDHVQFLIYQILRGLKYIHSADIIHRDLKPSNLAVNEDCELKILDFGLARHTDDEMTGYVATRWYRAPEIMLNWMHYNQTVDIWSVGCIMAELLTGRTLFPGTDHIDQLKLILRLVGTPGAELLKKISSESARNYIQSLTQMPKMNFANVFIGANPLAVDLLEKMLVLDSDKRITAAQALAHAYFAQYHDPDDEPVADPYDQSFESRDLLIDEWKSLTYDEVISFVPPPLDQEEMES
Summary of the method: (§1)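 Single-point kinase screen at 10 μM, in duplicate; ALK5 as human GST-fusion from baculovirus/Sf9, p38α as untagged human protein from E. coli; residual activity relative to DMSO vehicle, mean ± SD of two independent experiments.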

[2] = molecular target: T2, TGF-beta receptor type-1 (Homo sapiens) (UniProt P36897); test: Inhibition of recombinant GST-tagged human ALK5 expressed in baculovirus infected Sf9 insect cells assessed as residual activity at 10 uM; summary of the method: as §1
T2 sequence (whole entry): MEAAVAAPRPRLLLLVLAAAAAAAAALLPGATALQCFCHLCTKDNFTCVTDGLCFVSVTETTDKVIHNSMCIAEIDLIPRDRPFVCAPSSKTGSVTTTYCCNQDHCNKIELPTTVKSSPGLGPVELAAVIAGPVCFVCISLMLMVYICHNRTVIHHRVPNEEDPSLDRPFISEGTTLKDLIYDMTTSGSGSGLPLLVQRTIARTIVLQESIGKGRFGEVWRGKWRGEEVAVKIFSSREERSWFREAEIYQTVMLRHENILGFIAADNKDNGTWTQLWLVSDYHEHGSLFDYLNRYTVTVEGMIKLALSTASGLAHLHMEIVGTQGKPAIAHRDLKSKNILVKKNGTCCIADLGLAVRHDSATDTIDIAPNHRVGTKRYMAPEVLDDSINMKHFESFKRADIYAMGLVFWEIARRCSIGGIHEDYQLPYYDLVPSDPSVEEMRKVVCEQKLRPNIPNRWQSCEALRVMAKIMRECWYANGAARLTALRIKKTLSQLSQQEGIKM

[3] = molecular target: T1, Mitogen-activated protein kinase 14; test: Inhibition of recombinant human p38alpha expressed in Escherichia coli
Summary of the method: (§2)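 IC50 determination against ALK5 (human GST-fusion, Sf9 baculovirus) and p38α (untagged human, E. coli); values averaged from three independent experiments run in triplicate.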

[4] = molecular target: T3, TGF-beta receptor type-1 (Homo sapiens, UniProt P36897); test: Inhibition of recombinant GST-tagged human ALK5 expressed in baculovirus infected Sf9 insect cells; summary of the method: as §2
T3 sequence (P36897 whole entry): T2 sequence (whole entry)

[5] = tested on: HCT-116; test: […] of HIF1alpha expression in human HCT116 cells at 10 uM after 30 mins in presence of 1% O2 by Western blot analysis; format: functional, cell-based
[6] = tested on: HCT-116; test: Inhibition of TNFalpha-induced HIF1alpha expression in human HCT116 cells at 50 uM by Western blot analysis; format: functional, cell-based
Summary of the method: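 HCT116 exposed to TNF 10 ng/mL for 24 h with graded concentrations; total protein blotted for HIF-1α, Topo-I reprobe as loading control.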

[7] = tested on: HCT-116; test: Induction of apoptosis in human HCT116 cells assessed as viable cells at 50 uM after 12 hrs by Annexin-V/PI-staining based flow cytometric analysis (reference value: 95.3%); format: functional; details: HCT-116, 12 h, read-out: Activity
[8] = tested on: HCT-116; test: Induction of apoptosis in human HCT116 cells assessed as necrotic cells at 50 uM after 12 hrs by Annexin-V/PI-staining based flow cytometric analysis (reference value: 3.5%); format: functional
[9] = tested on: HCT-116; test: Induction of apoptosis in human HCT116 cells assessed as viable cells at 50 uM preincubated for 12 hrs followed by TNF stimulation and measured after 24 hrs by Annexin-V/PI-staining based flow cytometric analysis (reference value: 92.4%); format: functional; details: read-out: Activity
[10] = tested on: HCT-116; test: Induction of apoptosis in human HCT116 cells assessed as early apoptotic cells at 50 uM preincubated for 12 hrs followed by TNF stimulation and measured after 24 hrs by Annexin-V/PI-staining based flow cytometric analysis (reference value: 2.8%); format: functional
[11] = tested on: HCT-116; test: Induction of apoptosis in human HCT116 cells assessed as late apoptotic cells at 50 uM preincubated for 12 hrs followed by TNF stimulation and measured after 24 hrs by Annexin-V/PI-staining based flow cytometric analysis (reference value: 1.4%); format: functional
[12] = tested on: HCT-116; test: Induction of apoptosis in human HCT116 cells assessed as necrotic cells at 50 uM preincubated for 12 hrs followed by TNF stimulation and measured after 24 hrs by Annexin-V/PI-staining based flow cytometric analysis (reference value: 3.6%); format: functional

Compound | Activity [1] [%] | Activity [2] [%] | other results
Cc1cccc(-c2nn(CC(=S)Nc3cccc(C#N)c3)cc2-c2ccnc(-c3ccccc3)c2)n1 | 15 | 12 | pIC50 [3]: 5.94; pIC50 [4]: 5.66
Cc1cccc(-c2nn(CC(=O)Nc3ccccc3F)cc2-c2ccnc(-c3ccccc3)c2)n1 | 20 | 20 | 
Cc1cccc(-c2nn(CC(=S)Nc3cccc(F)c3)cc2-c2ccnc3ccccc23)n1 | 3 | 2 | pIC50 [3]: 7.20; pIC50 [4]: 7.37
Cc1cccc(-c2nn(CC(=O)Nc3cccc(F)c3)cc2-c2ccnc3ccccc23)n1 | 4 | 0 | 
Cc1cccc(-c2c(-c3ccnc(-c4ccccc4)c3)cnn2CC(=O)Nc2cccc(C#N)c2)n1 | 135 | 105 | 
Cc1cccc(-c2c(-c3ccnc4ccccc34)cnn2CC(=O)Nc2cccc(F)c2)n1 | 31 | 39 | 
Cc1cccc(-c2c(-c3ccnc4ccccc34)cnn2CC(=O)Nc2cccc(C#N)c2)n1 | 51 | 17 | 
Cc1cccc(-c2nn(CC(=S)Nc3ccccc3)cc2-c2ccnc(-c3ccccc3)c2)n1 | 10 | 11 | pIC50 [3]: 6.27; pIC50 [4]: 5.77
Cc1cccc(-c2nn(CC(=O)Nc3ccccc3)cc2-c2ccnc(-c3ccccc3)c2)n1 | 11 | 12 | 
Cc1cccc(-c2c(-c3ccnc4ccccc34)cnn2CC(=O)Nc2ccccc2)n1 | 24 | 71 | 
Cc1cccc(-c2c(-c3ccnc(-c4ccccc4)c3)cnn2CC(=O)Nc2ccccc2F)n1 | 96 | 102 | 
Cc1cccc(-c2c(-c3ccnc(-c4ccccc4)c3)cnn2CC(=O)Nc2ccccc2)n1 | 66 | 100 | 
CC(C)C[C@@H](C=O)NC(=O)[C@H](CC(C)C)NC(=O)[C@H](CC(C)C)NC(=O)OCc1ccccc1 (Cbz-Leu-Leu-Leu-aldehyde) |  |  | Activity [5]: Active
Cc1cccc(-c2c(-c3ccnc4ccccc34)cnn2CC(=O)Nc2ccccc2F)n1 | 50 | 79 | 
Cc1cccc(-c2nn3c(c2-c2ccnc4ccc(C(N)=O)cc24)CCC3)n1 [GALUNISERTIB] | 4 |  | inhibition [6]: Active; viability at 50 µM [7]: 85.2%; Activity [8]: 8.5%; viability at 50 µM [9]: 87.7%; Activity [10]: 3.7%; Activity [11]: 2.8%; Activity [12]: 5.7%
Cc1cccc(-c2nn(CC(=S)Nc3ccccc3)cc2-c2ccnc3ccccc23)n1 | 3 | 3 | pIC50 [3]: 7.13; pIC50 [4]: 7.24
Cc1cccc(-c2nn(CC(=O)Nc3cccc(F)c3)cc2-c2ccnc(-c3ccccc3)c2)n1 | 14 | 3 | 

More lines, main results first:

Activity [1] [%] | Activity [2] [%] | Compound | other results
4 | 2 | Cc1cccc(-c2nn(CC(=S)Nc3ccccc3F)cc2-c2ccnc3ccccc23)n1 | pIC50 [3]: 7.17; pIC50 [4]: 7.28
10 | 2 | Cc1cccc(-c2nn(CC(=O)Nc3ccccc3)cc2-c2ccnc3ccccc23)n1 | 
9 | 6 | Cc1cccc(-c2nn(CC(=S)Nc3cccc(F)c3)cc2-c2ccnc(-c3ccccc3)c2)n1 | pIC50 [3]: 6.12; pIC50 [4]: 5.81
24 | 18 | Cc1cccc(-c2nn(CC(=O)Nc3cccc(C#N)c3)cc2-c2ccnc(-c3ccccc3)c2)n1 | 
6 | 0 | Cc1cccc(-c2nn(CC(=O)Nc3ccccc3F)cc2-c2ccnc3ccccc23)n1 | 
4 | 11 | Cc1cccc(-c2nn(CC(=S)Nc3ccccc3F)cc2-c2ccnc(-c3ccccc3)c2)n1 | pIC50 [3]: 6.31; pIC50 [4]: 5.69
6 | 1 | Cc1cccc(-c2nn(CC(=O)Nc3cccc(C#N)c3)cc2-c2ccnc3ccccc23)n1 | 
81 | 93 | Cc1cccc(-c2c(-c3ccnc(-c4ccccc4)c3)cnn2CC(=O)Nc2cccc(F)c2)n1 | 
